pKi: −log10 of the molar value.
Columns and labels:
[1] = target: GABA-A receptor; anion channel; experiment: Binding affinity to BZR receptor on bovine cerebral cortex by [3H]flunitrazepam displacement.; format: tissue-based
Method in brief: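 Compounds first screened at 10 μM, then IC50 from log-probit plots and Ki derived from it. Ki given as mean ± SEM of four determinations.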

[2] = target: T1, GABA-A receptor; anion channel (Bos taurus) (UniProt P10063+P08220+P20237+P08219+P10064+P22300); experiment: GABA ratio is measured by IC50 (compound)/IC50 (compound at 10 uM GABA; format: protein-complex assay
Method in brief: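 [³H]flunitrazepam (0.2 nM) displacement in bovine brain membranes; IC50 from log-probit plots, measured without and with 10 μM GABA. Ratio = IC50 without GABA / IC50 with GABA, from five independent experiments; compounds dissolved in DMSO.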

[3] = target: T1, GABA-A receptor; anion channel (Bos taurus); experiment: Binding affinity to BZR receptor of bovine cerebral cortex by [3H]flunitrazepam displacement at 10 uM; format: tissue-based
Method in brief: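 Percent inhibition of specific binding measured with test compound at 10 μM, dissolved in DMSO.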

Row | SMILES | pKi [1] | Ratio [2] | inhibition [3] [%]
1 | Oc1ccc(-c2nc3c(O)nc4ccc(Cl)cc4n3n2)cc1 | 7.53 | 0.88 | –
2 | O=c1[nH]c2ccc(Cl)cc2n2nc(-c3cccs3)nc12 | 7.76 | – | –
3 | Oc1nc2ccc(Br)cc2n2nc(-c3ccco3)nc12 | 7.88 | 0.77 | –
4 | Oc1ccc(-c2nc3c(O)nc4ccccc4n3n2)cc1 | 7.17 | 0.9 | –
5 | Oc1nc2ccccc2n2nc(-c3ccco3)nc12 | 7.15 | 1.05 | –
6 | COc1ccc(-c2cn3c(n2)c(O)nc2ccccc23)cc1 | 7.25 | 1.21 | –
7 | Oc1nc2ccc(Cl)cc2n2nc(-c3ccco3)nc12 | 7.84 | 0.67 | –
8 | Oc1nc2ccc(Cl)cc2n2nc(-c3ccccc3F)nc12 | 8.54 | 0.77 | –
9 | O=c1[nH]c2ccc(Cl)cc2n2nc(-c3ccsc3)nc12 | 7.80 | – | –
10 | Cn1c(=O)c2nc(-c3ccccc3)cn2c2ccccc21 | – | – | 2
11 | Oc1nc2ccccc2n2cc(-c3cccs3)nc12 | 7.80 | 1.13 | –
12 | Oc1nc2ccc(Cl)cc2n2nc(-c3cccc(F)c3)nc12 | 7.48 | 0.82 | –
13 | Oc1nc2ccc(Cl)cc2n2nc(-c3ccsc3)nc12 | – | 0.8 | –
14 | COc1ccc(-c2nc3c(O)nc4ccc(Cl)cc4n3n2)cc1 | – | 1.03 | –
15 | Oc1nc2ccc(Cl)cc2n2nc(-c3cccs3)nc12 | – | 1.09 | –
16 | Oc1nc2ccccc2n2cc(-c3ccccc3)nc12 | 7.37 | 1.36 | –
17 | COc1ccc(-c2nc3c(O)nc4ccccc4n3n2)cc1 | 7.06 | 1.04 | –
18 | Oc1nc2ccc(Cl)cc2n2nc(-c3ccoc3)nc12 | 8.01 | 0.84 | –
19 | Oc1nc2ccccc2n2nc(-c3cccs3)nc12 | 7.66 | 0.92 | –
20 | Oc1nc2ccccc2n2nc(-c3ccccc3F)nc12 | 8.05 | 1.04 | –
21 | COc1ccc(-c2nc3c(=O)[nH]c4ccc(Cl)cc4n3n2)cc1 | 8.27 | – | –
